The structures appear in SMILES notation. Bounds are passed on as bounds.

The test system of one test is PBMC. Nature of the test: Cytotoxicity against human PBMC by MTS assay. The format is cell-based. The method, boiled down: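 Cells from the LPS-stimulated hPBMC assay were given MTS-[…] reagent and incubated 5-6 h until absorbance reached 0.5. Read at 490 nm. Percent cytotoxicity was calculated from mean absorbance relative to the 0.5% DMSO vehicle control.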
Turning to `CS(=O)(=O)c1ccc(-c2ccc3ncc(S(=O)(=O)N4CCC(C#N)(c5ccccc5)CC4)n3n2)cc1`, the IC50 is greater than 30 µM. Consider `N#CC1(c2ccccc2)CCN(S(=O)(=O)c2cnc3ccc(Cl)nn23)CC1`, for which the IC50 was greater than 30 µM. Molecule `O=S(=O)(c1cnc2ccc(-c3cncc(F)c3)nn12)N1CCN(c2ccccn2)CC1` came in with an IC50 greater than 30 µM. Molecule `CS(=O)(=O)c1ccc(-c2ccc3ncc(S(=O)(=O)NCC4CCCO4)n3n2)cc1` (centres undefined) had an IC50 greater than 30 µM. `O=S(=O)(NCC1CCCO1)c1cnc2ccc(-c3cncc(C(F)(F)F)c3)nn12` (centres undefined): the IC50 is greater than 30 µM.

For `COc1cccc(CNS(=O)(=O)c2cnc3ccc(-c4cncc(C(F)(F)F)c4)nn23)c1`, the IC50 was greater than 30 µM. The same measure, in the same setting: next, `COc1cccc(CNS(=O)(=O)c2cnc3ccc(-c4ccc(OC)nc4)nn23)c1`: greater than 30 µM; `O=S(=O)(c1cnc2ccc(-c3cccnc3)nn12)N1CCN(c2ccccn2)CC1`: greater than 30 µM; `O=S(=O)(NCC1CCCO1)c1cnc2ccc(-c3cccnc3)nn12` (centres undefined): greater than 30 µM. On to `N#CC1(c2ccccc2)CCN(S(=O)(=O)c2cnc3ccc(-c4cncc(F)c4)nn23)CC1`, for which the concentration for half-maximal inhibition (IC50) is greater than 30 µM. In turn, `O=S(=O)(NCC1CCCO1)c1cnc2ccc(-c3cncc(F)c3)nn12` (centres undefined) returned an IC50 greater than 30 µM.

For the molecule `NS(=O)(=O)c1cnc2ccc(Cl)nn12`, the IC50 was greater than 30 µM. Molecule `N#CC1(c2ccccc2)CCN(S(=O)(=O)c2cnc3ccc(-c4cccnc4)nn23)CC1` gave an IC50 greater than 30 µM. With `O=S(=O)(c1cnc2ccc(Cl)nn12)N1CCN(c2ccccc2)CC1`, the IC50 was greater than 30 µM. `O=S(=O)(c1cnc2ccc(Cl)nn12)N1CCN(Cc2ccccc2)CC1` showed an IC50 greater than 30 µM. With `COc1cccc(CNS(=O)(=O)c2cnc3ccc(-c4ccc(S(C)(=O)=O)cc4)nn23)c1`, the IC50 is greater than 30 µM. Regarding `CCN1CCN(S(=O)(=O)c2cnc3ccc(-c4ccc(OC)cc4)nn23)CC1`, the IC50 was greater than 30 µM.

Turning to `CCN1CCN(S(=O)(=O)c2cnc3ccc(-c4ccc(OC)nc4)nn23)CC1`, the IC50 was greater than 30 µM.

In turn, `O=S(=O)(c1cnc2ccc(-c3cncc(C(F)(F)F)c3)nn12)N1CCN(c2ccccn2)CC1` had an IC50 greater than 30 µM. With `COc1ccc(-c2ccc3ncc(S(=O)(=O)NCC4CCCO4)n3n2)cc1` (centres undefined), the IC50 was greater than 30 µM. The same measure, in the same setting: next, `COc1ccc(-c2ccc3ncc(S(=O)(=O)NCC4CCCO4)n3n2)cn1` (centres undefined): greater than 30 µM; `N#CC1(c2ccccc2)CCN(S(=O)(=O)c2cnc3ccc(-c4cncc(C(F)(F)F)c4)nn23)CC1`: greater than 30 µM; `Nc1ncc(-c2ccc3ncc(S(=O)(=O)N4CCN(c5ccccn5)CC4)n3n2)cc1C(F)(F)F`: greater than 30 µM. For the molecule `CCN1CCN(S(=O)(=O)c2cnc3ccc(-c4cncc(F)c4)nn23)CC1`, the IC50 is greater than 30 µM. `COc1cccc(CNS(=O)(=O)c2cnc3ccc(-c4cncc(F)c4)nn23)c1` yielded an IC50 greater than 30 µM. `O=S(=O)(c1cnc2ccc(Cl)nn12)N1CCN(c2ccccn2)CC1` yielded an IC50 greater than 30 µM. On to `O=S(=O)(NCC1CCCO1)c1cnc2ccc(Cl)nn12` (centres undefined), for which the IC50 was greater than 30 µM. Same read-out and setting: as for `O=S(=O)(c1cnc2ccc(-c3cccnc3)nn12)N1CCN(Cc2ccccc2)CC1`, the figure is greater than 30 µM; as for `CCN1CCN(S(=O)(=O)c2cnc3ccc(-c4ccc(S(C)(=O)=O)cc4)nn23)CC1`, greater than 30 µM; as for `CCN1CCN(S(=O)(=O)c2cnc3ccc(-c4cncc(C(F)(F)F)c4)nn23)CC1`, greater than 30 µM. On the same count and under the same terms, next, `COc1ccc(-c2ccc3ncc(S(=O)(=O)N4CCN(c5ccccn5)CC4)n3n2)cn1`: greater than 30 µM; `COc1cccc(CNS(=O)(=O)c2cnc3ccc(-c4cccnc4)nn23)c1`: greater than 30 µM.

With `COc1ccc(-c2ccc3ncc(S(=O)(=O)N4CCC(C#N)(c5ccccc5)CC4)n3n2)cc1OC`, the IC50 was greater than 30 µM. `COc1cccc(CNS(=O)(=O)c2cnc3ccc(-c4cnc(N)c(C(F)(F)F)c4)nn23)c1` displayed an IC50 greater than 30 µM. The molecule `CS(=O)(=O)c1ccc(-c2ccc3ncc(S(=O)(=O)N4CCN(Cc5ccccc5)CC4)n3n2)cc1` registered a 50% inhibitory concentration (IC50) greater than 30 µM. For `CS(=O)(=O)c1ccc(-c2ccc3ncc(S(=O)(=O)N4CCN(c5ccccn5)CC4)n3n2)cc1`, the IC50 was greater than 30 µM. For `Nc1ncc(-c2ccc3ncc(S(N)(=O)=O)n3n2)cc1C(F)(F)F`, the IC50 is greater than 30 µM. As to `CCN1CCN(S(=O)(=O)c2cnc3ccc(-c4cccnc4)nn23)CC1`, the IC50 was greater than 30 µM. As for `CCN1CCN(S(=O)(=O)c2cnc3ccc(Cl)nn23)CC1`, the IC50 is greater than 30 µM.

In the case of `O=S(=O)(c1cnc2ccc(-c3cncc(F)c3)nn12)N1CCN(Cc2ccccc2)CC1`, the concentration for half-maximal inhibition (IC50) was greater than 30 µM. The same measure, in the same setting: next, `COc1cccc(CNS(=O)(=O)c2cnc3ccc(Cl)nn23)c1`: greater than 30 µM. `COc1ccc(C2CNC(=O)C2)cc1OC1CCCC1` (centres undefined) [ROLIPRAM] yielded an IC50 greater than 30 µM.

A further test relates to L929. Nature of the test: Cytoprotective against human TNF-alpha-induced cell death in mouse L929 cells by MTT assay. It is filed as functional, cell-based.
In the case of `O=C1/C(=N/Nc2ccc(Cl)c([N+](=O)[O-])c2)C(c2ccccc2)NN1c1nc(-c2ccccc2)cs1` (centres undefined), the IC50 worked out at 9 µM.

The target in the next test is T1, Tumor necrosis factor (Mus musculus, UniProt P06804).
T1 sequence (P06804 whole entry): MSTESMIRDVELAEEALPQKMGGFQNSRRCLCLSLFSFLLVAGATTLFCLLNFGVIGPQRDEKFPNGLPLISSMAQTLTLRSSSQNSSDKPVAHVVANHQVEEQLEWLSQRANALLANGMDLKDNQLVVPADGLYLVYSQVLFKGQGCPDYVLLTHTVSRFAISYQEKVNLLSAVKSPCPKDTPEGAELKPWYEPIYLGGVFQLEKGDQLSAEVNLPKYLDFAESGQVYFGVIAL
Nature of the test: Inhibition of mouse recombinant TNF-alpha binding to antibody preincubated for 30 mins followed by antibody addition measured after 2 hrs by ELISA.
On to `CCCCn1cnc(CC(c2c(O)c3ccccc3oc2=O)c2c(O)c3ccccc3oc2=O)c1Cl`, for which the IC50 stood at 16.5 µM.

The values are drawn from ChEMBL document CHEMBL4184173, “Synthesis and in vitro evaluations of 6-(hetero)-aryl-imidazo[1,2-b]pyridazine-3-sulfonamide's as an inhibitor of TNF-α production” (Bioorg Med Chem Lett, 2018).
